Assay results published in ChEMBL document CHEMBL1141383, “Polycationic sulfonamides for the sequestration of endotoxin” (J Med Chem, 2007).

How the values were obtained:
[1] = tested on: HEK293; assay: Inhibition of LPS-induced NF-kappaB production in HEK293 cells; assay type: functional, cell-based; details: Homo sapiens
Summary of the method: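 HEK293 cells cotransfected with TLR4, CD14 and MD2 were stimulated with LPS, and induction of NF-κB was quantified. IC50 is the concentration inhibiting 50% of the response. Run in triplicate with polymyxin B reference and negative and positive controls.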

[2] = tested on: J774.1; assay: Inhibition of LPS-induced nitric oxide production in murine J774.1 cells by automated Griess assay; assay type: functional, cell-based; details: Mus musculus
Summary of the method: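 Murine macrophage J774A.1 cells were stimulated with 100 ng/mL LPS, and NO was read by automated Griess assay. IC50 is the concentration inhibiting 50% of the response. Run in triplicate with polymyxin B reference and negative and positive controls.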

[3] = Binding affinity to lipid A moiety of LPS in gram negative bacteria by fluorescent-based displacement assay
Summary of the method: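 LPS binding measured by automated rapid-throughput fluorescence displacement of the probe BODIPY-TR cadaverine from LPS. ED50 is the concentration displacing 50% of LPS-bound probe. Run in triplicate, with polymyxin B as reference and negative and positive controls.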

[4] = tested on: Blood; assay: Inhibition of LPS-induced TNFalpha release in human whole blood; assay type: functional, tissue-based
Summary of the method: (§1)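 Healthy human whole blood, ex vivo, was stimulated with LPS. TNF-α, IL-1β, IL-6, IL-8, IL-10 and IL-12p70 were quantified concurrently by a multiplexed flow-cytometric bead array. IC50 is the concentration inhibiting 50% of the response. Run in triplicate with polymyxin B reference and negative and positive controls.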

[5] = tested on: Blood; assay: Inhibition of LPS-induced IL6 release in human whole blood; assay type: functional, tissue-based; summary of the method: as §1
[6] = tested on: Blood; assay: Inhibition of LPS-induced IL8 release in human whole blood; assay type: functional, tissue-based; summary of the method: as §1
[7] = tested on: Mus musculus; assay: Protection against LPS-induced lethality in galactosamine-sensitized CF1 mouse model of septic shock at 8 mg/kg after 24 hrs; assay type: functional, organism-based; set-up: dose 8 mg/kg
Summary of the method: (§2)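 Female outbred CF-1 mice, 9–11 weeks old and 22–28 g, were sensitized with D-galactosamine. Cohorts of five received graded compound doses in saline i.p. in one flank, immediately before an i.p. challenge of 200 ng E. coli 0111:B4 LPS (2× LD100) in the other flank. Lethality was scored at 24 h.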

[8] = tested on: Mus musculus; assay: Protection against LPS-induced lethality in galactosamine-sensitized CF1 mouse model of septic shock at >2 mg/kg after 24 hrs; assay type: functional, organism-based; summary of the method: as §2

SMILES	IC50 [1] [µM]	IC50 [2] [µM]	ED50 [3] [µM]	IC50 [4] [µM]	IC50 [5] [µM]	IC50 [6] [µM]	Activity [7]	IC50 [3] [µM]	Activity [8]
CCCCCCCCS(=O)(=O)NCCCNCCCNCCCCNCCCNCCCNS(=O)(=O)CCCCCCCC	0.607	0.577	2.6						
CCCCCCCCCCCCCCCCS(=O)(=O)NCCCN(CCCNCCCCNCCCN)CCCNS(=O)(=O)CCCCCCCCCCCCCCCC	4.85	15.1	26.4						
CCCCCCCCCCCCS(=O)(=O)NCCCNCCCNCCCN	0.363		4.27						
CCCCCCCCCCCCCCCCS(=O)(=O)NCCCNCCCNCCCCNCCCNCCCNS(=O)(=O)CCCCCCCCCCCCCCCC	11.7	6.3	133						
CCCCCCCCCCCCS(=O)(=O)NCCCNCCCNCCCCNCCCN	0.19	0.39	2.92	30.1	12.1	15.3			
CCCCCCCCCCS(=O)(=O)NCCCNCCCCNCCCN	0.5	4.42	3.7						
CCCCCCCCCCCCS(=O)(=O)NCCCNC/C=C/CNCCCN	0.522		3.83						
CCCCCCCCS(=O)(=O)NCCCNC/C=C/CNCCCN	12.7		12.4						
CCCCCCCCCCCCS(=O)(=O)NCCCN(CCCNCCCCNCCCN)CCCNS(=O)(=O)CCCCCCCCCCCC	13.2	2.27	3.98						
CCCCCCCCS(=O)(=O)NCCCNCCCCNCCCN	33.3	1.44	6.64						
CCCCCCCCCCCCCCCCCCS(=O)(=O)NCCCNCCCCNCCCN	0.36	0.48	6.01	18	8.8	15.4			
CCCCCCCCS(=O)(=O)NCCCNCCCNCCCN	5.56		6.7						
CCCCCCCCCCCCCCCCS(=O)(=O)NCCCOCCCCOCCCN	22.4	30.9	> 5000						
CCCCCCCCCCS(=O)(=O)NCCCNCCCNCCCCNCCCN	0.278	1.09	2.89	32.9	29.4	22.4			
CCCCCCCCCCCCCCCCCCS(=O)(=O)NCCCNCCCNCCCCNCCCNCCCNS(=O)(=O)CCCCCCCCCCCCCCCCCC	6.49	4.22	5000						
CCCCCCCCCCS(=O)(=O)NCCCN(CCCNCCCCNCCCN)CCCNS(=O)(=O)CCCCCCCCCC	5.17	1.1	2.4						
CCCCCCCCCCCCCCCCS(=O)(=O)NCCCNCCCCNCCCN	0.28	0.45	3.87	22.1	8.17	15.2	Dose-dependent effect		
CCCCCCCCS(=O)(=O)NCCCN(CCCNCCCCNCCCN)CCCNS(=O)(=O)CCCCCCCC	0.669	1.82	2.17						

SMILES	IC50 [1] [µM]	IC50 [2] [µM]	ED50 [3] [µM]	IC50 [4] [µM]	IC50 [5] [µM]	IC50 [6] [µM]	Activity [7]	IC50 [3] [µM]	Activity [8]
CCCCCCCCCCCCS(=O)(=O)NCCCNCCCNCCCCNCCCNCCCNS(=O)(=O)CCCCCCCCCCCC	10.3	5	55.2						
CCCCCCCCCCCCCCCCS(=O)(=O)NCCCN(CCCNCCCNCCCCNCCCN)CCCNS(=O)(=O)CCCCCCCCCCCCCCCC	2.68	5.2	9.31						
CCCCCCCCCCCCS(=O)(=O)NCCCNCCCCNCCCN	0.41	1.34	2.69						
CCCCCCCCCCCCCCCCCCS(=O)(=O)NCCCNCCCNCCCCNCCCN	1.06	0.23	4.45						
CCCCCCCCS(=O)(=O)NCCCNCCCNCCCCNCCCN	0.816	6.47	2.84						
CCCCCCCCCCCCCCCCS(=O)(=O)N(CCCN)CCCCNCCCN	2.68	13.7	45.6						
CCCCCCCC(=O)NCCCN(CCCNCCCCNCCCN)CCCNC(=O)CCCCCCC	9.76	9.02	1						
CCCCCCCCS(=O)(=O)NCCNCCCNCCN	13.8		10.6						
CCCCCCCCCCCCCCCCCCS(=O)(=O)NCCCN(CCCNCCCCNCCCN)CCCNS(=O)(=O)CCCCCCCCCCCCCCCCCC	64		28.3						
CCCCCCCCCCCCS(=O)(=O)NCCCN(CCCNCCCNCCCCNCCCN)CCCNS(=O)(=O)CCCCCCCCCCCC	16.4	0.51	6.82						
CCCCCCCCCCCCCCCCS(=O)(=O)NCCCN(CCCN)CCCN	9.19		12.3						
CCCCCCCC(=O)NCCCN(CCCNCCCNCCCCNCCCN)CCCNC(=O)CCCCCCC	3.17	2.48	1.32						
CCCCCCCCCCCCCCCCS(=O)(=O)NCCCNCCCNCCCCNCCCN	0.2	0.12	4.71	14.2	5.92	15.1	Dose-dependent effect	4.2	
CCCCCCCCCCS(=O)(=O)NCCCN(CCCNCCCNCCCCNCCCN)CCCNS(=O)(=O)CCCCCCCCCC	2.2	0.43	1.16						
CCCCCCCCCCCCS(=O)(=O)NCCNCCCNCCN	0.686		4.77						
CCCCCCCCS(=O)(=O)NCCCN(CCCNCCCNCCCCNCCCN)CCCNS(=O)(=O)CCCCCCCC	0.3	0.32	2.62	11	7.77	12.5			Toxic
CCCCCCCCCCCCCCCCS(=O)(=O)NCCN(CCN)CCN	0.379		3.54						
CCCCCCCCCCS(=O)(=O)NCCCNCCCNCCCCNCCCNCCCNS(=O)(=O)CCCCCCCCCC	4.2	0.692	13.5						
